Drawing on ChEMBL document CHEMBL3124827, “Design and synthesis of 2-styryl of 5-Nitroimidazole derivatives and antimicrobial activities as FabH inhibitors” (Eur J Med Chem, 2014), this text covers IC50 and Activity for 26 compounds.

For one data set, the system named is Escherichia coli. Nature of the data set: Antibacterial activity against Escherichia coli after 12 hrs by MTT assay. The format is functional, organism-based. The method, boiled down:
(§1)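 MTT broth-dilution assay; drug-containing medium added to final concentrations of 320, 160, 40, 10, 2.5 and 0.25 µg/mL, each in triplicate. After 12 h, 25 µL of 5 mg/mL MTT in PBS added; after 4 h medium discarded, formazan dissolved in 150 µL DMSO with 10 min shaking, absorbance read at 490 nm; 50% inhibitory concentration reported.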

A further data set deals with Pseudomonas aeruginosa. Briefly: Antibacterial activity against Pseudomonas aeruginosa after 12 hrs by MTT assay. The format is functional, organism-based. The method, boiled down: as §1
Another data set deals with Bacillus subtilis. Briefly: Antibacterial activity against Bacillus subtilis after 12 hrs by MTT assay. The data set is classed as functional, organism-based. An outline of the steps:
as §1

Another data set concerns Bacillus thuringiensis. Briefly: Antibacterial activity against Bacillus thuringiensis after 12 hrs by MTT assay. The format is functional, organism-based. The method, boiled down: as §1
Data set [1] can be described thus: Inhibition of Escherichia coli FabH expressed in Escherichia coli BL21 (DE3) after 25 mins. An outline of the steps:
(§2)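 His-tagged FabH purified by Ni-NTA (IPTG 0.5 mM induction in kanamycin LB), stored at 2 mg/mL. 20 µL reaction: 20 mM Na2HPO4 pH 7.0, 0.5 mM DTT, 0.25 mM MgCl2, 2.5 µM holo-ACP, 1 nM FabH; after 1 min, 25 µM acetyl-CoA, 0.5 mM NADH, 0.5 mM NADPH added for 25 min; 3H incorporation by liquid scintillation; inhibitors from DMSO stock, final DMSO ≤2%; IC50 determined.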

Data set [2] is described as follows: Inhibition of Pseudomonas aeruginosa FabH after 25 mins. An outline of the steps: as §2
A short description of data set [3]: Cytotoxicity against human macrophages up to 160 ug/ml after 24 hrs by MTT assay. The data set is classed as cell-based. Particulars: macrophage. An outline of the steps: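 Cells grown to 90% confluency, switched to serum-free DMEM, exposed to various concentrations for 24 h; viability by MTT, read spectrophotometrically as absorbance difference 570 minus 630 nm.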

A short description of data set [4]: Cytotoxicity against human macrophages assessed as change in morphology at 0.25 to 160 ug/ml after 24 hrs using Giemsa staining by phase contrast microscopic analysis. The data set is classed as cell-based. Particulars: macrophage. An outline of the steps:
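Confluent cells (100 µL stock suspension) grown to 90% confluency, medium replaced with serum-free DMEM, then exposed 24 h to 0.25 or 160 µg/mL test compound; cell morphology compared with untreated control after Giemsa staining under phase contrast microscopy.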

SMILES strings stand for the structures. pIC50: −log10 of the molar value. Values after ≈ are worked out from the molar mass of the structure shown. A value given as a limit tells only on which side of the number the result lay.

With `O=[N+]([O-])c1cnc(/C=C/c2ccccc2)n1CCO`, the half-inhibitory concentration (IC50) with Escherichia coli is greater than 200 µg/mL; in the data set on Pseudomonas aeruginosa, 12.4 µg/mL (≈ 47.8 µM); in the data set with Bacillus subtilis, 49.3 µg/mL (≈ 190 µM); in the data set on Bacillus thuringiensis it was 49.5 µg/mL (≈ 191 µM).
As to `COc1ccc(/C=C/c2ncc([N+](=O)[O-])n2CCO)cc1`, the IC50 amounted to 89.1 µg/mL (≈ 308 µM) with Escherichia coli, 30.2 µg/mL (≈ 104 µM) in the data set on Pseudomonas aeruginosa, 146 µg/mL (≈ 506 µM) with Bacillus subtilis and 67.4 µg/mL (≈ 233 µM) in the data set on Bacillus thuringiensis.
As to `O=[N+]([O-])c1cnc(/C=C/c2ccc(Br)cc2)n1CCO`, the IC50 in the data set on Escherichia coli turned out to be 119 µg/mL (≈ 353 µM); in the data set with Pseudomonas aeruginosa, 32.2 µg/mL (≈ 95.2 µM); in the data set with Bacillus subtilis, 114 µg/mL (≈ 336 µM); with Bacillus thuringiensis it was 19.2 µg/mL (≈ 56.8 µM).
Turning to `O=[N+]([O-])c1cnc(/C=C/c2cccc(F)c2)n1CCO`, the IC50 stood at 114 µg/mL (≈ 412 µM) with Escherichia coli, 16.8 µg/mL (≈ 60.6 µM) in the data set on Pseudomonas aeruginosa, 36.6 µg/mL (≈ 132 µM) with Bacillus subtilis and 55.1 µg/mL (≈ 199 µM) in the data set with Bacillus thuringiensis.
The matching figures for `O=[N+]([O-])c1cnc(/C=C/c2ccc(Cl)cc2)n1CCO`: greater than 200 µg/mL, 48.3 µg/mL (≈ 164 µM), 32.8 µg/mL (≈ 112 µM) and 32.1 µg/mL (≈ 109 µM).
Turning to `O=[N+]([O-])c1cnc(/C=C/c2ccc(F)cc2)n1CCO`, the negative logarithm of the IC50 (pIC50) is 4.78 in data set [1] and 4.65 in data set [2]. For the same compound, the IC50 in the data set with Escherichia coli was 57.2 µg/mL (≈ 206 µM); in the data set with Pseudomonas aeruginosa it was 1.7 µg/mL (≈ 6.13 µM); in the data set on Bacillus subtilis, 8.8 µg/mL (≈ 31.7 µM); with Bacillus thuringiensis, 12.5 µg/mL (≈ 45.1 µM).
With `O=[N+]([O-])c1cnc(/C=C/c2cccc(Cl)c2)n1CCO`, the half-maximal inhibitory concentration (IC50) in the data set with Escherichia coli is 119 µg/mL (≈ 406 µM); with Pseudomonas aeruginosa, 14.7 µg/mL (≈ 50 µM); in the data set with Bacillus subtilis it was 40.7 µg/mL (≈ 139 µM); in the data set with Bacillus thuringiensis, 25.7 µg/mL (≈ 87.5 µM).
With `COc1cccc(/C=C/c2ncc([N+](=O)[O-])n2CCO)c1`, the IC50 in the data set with Escherichia coli was greater than 200 µg/mL; with Pseudomonas aeruginosa it was 46.1 µg/mL (≈ 159 µM); in the data set with Bacillus subtilis it was 26.2 µg/mL (≈ 90.6 µM); with Bacillus thuringiensis it was 12.1 µg/mL (≈ 41.8 µM).
On to `O=[N+]([O-])c1ccc(/C=C/c2ncc([N+](=O)[O-])n2CCO)cc1`, for which the negative-log IC50 (pIC50) in data set [1] is 5.68; in data set [2], 4.91. Also, the Activity result in data set [3] and in data set [4] was “Non-toxic” in each case. Also, the IC50 with Escherichia coli turned out to be 36.4 µg/mL (≈ 120 µM); in the data set with Pseudomonas aeruginosa, 15.5 µg/mL (≈ 50.9 µM); in the data set with Bacillus subtilis it was 9 µg/mL (≈ 29.6 µM); in the data set with Bacillus thuringiensis, 13.9 µg/mL (≈ 45.7 µM).
As to `COc1ccccc1/C=C/c1ncc([N+](=O)[O-])n1CCO`, the IC50 in the data set on Escherichia coli was found to be 188 µg/mL (≈ 649 µM); in the data set on Pseudomonas aeruginosa it was 20.4 µg/mL (≈ 70.5 µM); in the data set with Bacillus subtilis it was 19.8 µg/mL (≈ 68.4 µM); with Bacillus thuringiensis, 37.3 µg/mL (≈ 129 µM).
As to `O=[N+]([O-])c1cnc(/C=C/c2cccc(Br)c2)n1CCO`, the IC50 in the data set on Escherichia coli was 116 µg/mL (≈ 342 µM); in the data set with Pseudomonas aeruginosa it was 43.6 µg/mL (≈ 129 µM); with Bacillus subtilis, 24.4 µg/mL (≈ 72.2 µM); in the data set with Bacillus thuringiensis, 23.4 µg/mL (≈ 69.2 µM).
As to `CCOC(OCC)c1ccc(/C=C/c2ncc([N+](=O)[O-])n2CCO)cc1`, the pIC50 in data set [1] is 5.38; in data set [2], 4.80. Besides, the half-inhibitory concentration (IC50) with Escherichia coli was determined as 59.2 µg/mL (≈ 164 µM); in the data set on Pseudomonas aeruginosa it was 70.3 µg/mL (≈ 195 µM); in the data set on Bacillus subtilis, 17.9 µg/mL (≈ 49.5 µM); with Bacillus thuringiensis it was 5.9 µg/mL (≈ 16.3 µM).
As to `O=[N+]([O-])c1cnc(/C=C/c2ccccc2F)n1CCO`, the negative-log IC50 (pIC50) was 5.36 in data set [1] and 4.72 in data set [2]. Further, the IC50 was greater than 200 µg/mL in the data set on Escherichia coli, 6.8 µg/mL (≈ 24.5 µM) in the data set with Pseudomonas aeruginosa, 61.5 µg/mL (≈ 222 µM) in the data set on Bacillus subtilis and 29.9 µg/mL (≈ 108 µM) with Bacillus thuringiensis.
For `O=[N+]([O-])c1cnc(/C=C/c2ccccc2Cl)n1CCO`, the pIC50 in data set [1] is 5.19; in data set [2], 4.53. For the same compound, the IC50 stood at 175 µg/mL (≈ 595 µM) with Escherichia coli, 17.8 µg/mL (≈ 60.6 µM) in the data set on Pseudomonas aeruginosa, 2.9 µg/mL (≈ 9.87 µM) in the data set on Bacillus subtilis and 37.8 µg/mL (≈ 129 µM) in the data set on Bacillus thuringiensis.
On to `Cc1ccc(/C=C/c2ncc([N+](=O)[O-])n2CCO)cc1`, for which the IC50 in the data set with Escherichia coli is 145 µg/mL (≈ 530 µM); in the data set with Pseudomonas aeruginosa it was 2.9 µg/mL (≈ 10.6 µM); in the data set with Bacillus subtilis, 42.6 µg/mL (≈ 156 µM); in the data set with Bacillus thuringiensis it was 28.6 µg/mL (≈ 105 µM).
The corresponding values for `O=[N+]([O-])c1cnc(/C=C/c2c(F)cccc2Cl)n1CCO` are 82.1 µg/mL (≈ 263 µM), 38.1 µg/mL (≈ 122 µM), 19.6 µg/mL (≈ 62.9 µM) and 25.3 µg/mL (≈ 81.2 µM).
The matching figures for `O=[N+]([O-])c1cnc(/C=C/c2ccc(Cl)cc2Cl)n1CCO`: greater than 200 µg/mL, 39.3 µg/mL (≈ 120 µM), 57.1 µg/mL (≈ 174 µM) and 36.7 µg/mL (≈ 112 µM).
For `CN(C)c1ccc(/C=C/c2ncc([N+](=O)[O-])n2CCO)cc1`, the pIC50 in data set [1] is 4.99; in data set [2] it was 4.59. In addition, the half-inhibitory concentration (IC50) worked out at 88 µg/mL (≈ 291 µM) in the data set on Escherichia coli, 121 µg/mL (≈ 400 µM) in the data set with Pseudomonas aeruginosa, 17.2 µg/mL (≈ 56.9 µM) with Bacillus subtilis and 7.2 µg/mL (≈ 23.8 µM) in the data set on Bacillus thuringiensis.
As to `O=[N+]([O-])c1cccc(/C=C/c2ncc([N+](=O)[O-])n2CCO)c1`, the IC50 is greater than 200 µg/mL in the data set on Escherichia coli, 74.6 µg/mL (≈ 245 µM) with Pseudomonas aeruginosa, 53.1 µg/mL (≈ 175 µM) with Bacillus subtilis and 7 µg/mL (≈ 23 µM) in the data set on Bacillus thuringiensis.
The matching figures for `O=[N+]([O-])c1cnc(/C=C/c2ccccc2Br)n1CCO`: greater than 200 µg/mL, 7.6 µg/mL (≈ 22.5 µM), 27.9 µg/mL (≈ 82.5 µM) and 9.3 µg/mL (≈ 27.5 µM).
The matching figures for `O=[N+]([O-])c1ccccc1/C=C/c1ncc([N+](=O)[O-])n1CCO`: 157 µg/mL (≈ 517 µM), 12.8 µg/mL (≈ 42.1 µM), 11.8 µg/mL (≈ 38.8 µM) and 5.8 µg/mL (≈ 19.1 µM).
Turning to `O=[N+]([O-])c1cnc(/C=C/c2ccc3ccccc3c2)n1CCO`, the pIC50 in data set [1] is 4.96; in data set [2] it was 4.99. Further, the IC50 in the data set on Escherichia coli is greater than 200 µg/mL; in the data set with Pseudomonas aeruginosa, 19.8 µg/mL (≈ 64 µM); with Bacillus subtilis, 3.6 µg/mL (≈ 11.6 µM); with Bacillus thuringiensis, 11.9 µg/mL (≈ 38.5 µM).
With `O=[N+]([O-])c1cnc(/C=C/c2ccc(OCc3ccccc3)cc2)n1CCO`, the pIC50 in data set [1] was 5.47; in data set [2], 5.10. The Activity result in data set [3] and in data set [4] was “Non-toxic” each time. For the same compound, the IC50 stood at 34.3 µg/mL (≈ 93.9 µM) in the data set with Escherichia coli, 14.5 µg/mL (≈ 39.7 µM) in the data set with Pseudomonas aeruginosa, 6.3 µg/mL (≈ 17.2 µM) in the data set with Bacillus subtilis and 9.8 µg/mL (≈ 26.8 µM) in the data set with Bacillus thuringiensis.
Take `O=[N+]([O-])c1cnc(/C=C/c2cccc3ccccc23)n1CCO`: the IC50 with Escherichia coli was 153 µg/mL (≈ 496 µM); with Pseudomonas aeruginosa, 13.1 µg/mL (≈ 42.4 µM); in the data set on Bacillus subtilis, 13.6 µg/mL (≈ 44 µM); in the data set on Bacillus thuringiensis, 8.6 µg/mL (≈ 27.8 µM).
Consider `NC[C@H]1O[C@H](O[C@H]2[C@H](O)[C@@H](O[C@H]3O[C@H](CO)[C@@H](O)[C@H](N)[C@H]3O)[C@H](N)C[C@@H]2N)[C@H](O)[C@@H](O)[C@@H]1O` [KANAMYCIN], for which the pIC50 was 5.51 in data set [1] and 5.17 in data set [2].
As to `CC(C)(S)[C@@H](N)C(=O)O` [PENICILLAMINE], the 50% inhibitory concentration (IC50) stood at 42.3 µg/mL (≈ 283 µM) with Escherichia coli, 5.8 µg/mL (≈ 38.9 µM) with Pseudomonas aeruginosa, 6.3 µg/mL (≈ 42.2 µM) with Bacillus subtilis and 6.3 µg/mL (≈ 42.2 µM) in the data set on Bacillus thuringiensis.
